# Assay results from different studies.
# Compare with care: the assays were run in different laboratories.
# Target: Serine/threonine-protein kinase 16 (STK16, Homo sapiens, UniProt O75716)
SMILES,read-out,technique,tested at,remaining binding
CNC(=O)Nc1ccc2c(c1)CC[C@@]21OC(=O)N(CC(=O)N(Cc2ccc(F)cc2)[C@@H](C)C(F)(F)F)C1=O,cell-free assay,competition with immobilised ligand,1 µM,84%
N[C@H]1CCN(c2nccc(-c3cnn4ncccc34)n2)C1,binding,,1 µM,91%
COc1cc(Nc2nccc(-c3cnn4nc(OC)ccc34)n2)cc(C(F)(F)F)c1,binding,competition with immobilised ligand,1 µM,53%
c1cncc(-c2cccc(Nc3nccc(NC4CCCCC4)n3)c2)c1,binding,competition with immobilised ligand,10 µM,42%
COc1ccc2cc(OCC3(C(=O)O)CN(C(=O)c4ccc(F)cc4)C3)ccc2c1,cell-free assay,competition with immobilised ligand,1 µM,88%
CN(C)c1nccc(-c2cnn3ncccc23)n1,binding,,1 µM,87%
O=C(NCC1CCOCC1)c1n[nH]cc1NC(=O)c1c(F)cccc1F,binding,competition with immobilised ligand,1 µM,91%
COc1cnc(Nc2cccc(S(N)(=O)=O)c2)nc1N1CCN(c2ccccc2)CC1,binding,competition with immobilised ligand,1 µM,57%
COc1cccc(CNC(=O)c2nc3scc(COCc4ccc(C(=O)O)cc4)c3c(=O)[nH]2)c1,cell-free assay,competition with immobilised ligand,1 µM,87.2%
CN(CCCC(F)(F)F)c1nccc(-c2cnn3ncccc23)n1,binding,,1 µM,79%
CO[C@@H](C)c1c(Nc2ccc([C@H](N(C)C(=O)C3CCS(=O)(=O)CC3)C(F)(F)F)cc2)cnc2cc(Cl)nn12,cell-free assay,competition with immobilised ligand,1 µM,75%
C=CC(=O)N1CCC(C(=O)NCC(=O)N2CCN(c3nc(-c4cnc(N)nc4C(F)F)nc(N4CCOCC4)n3)CC2)CC1,binding,competition with immobilised ligand,1 µM,92%
O=C(c1ccc(Nc2ncc(Cl)c(-c3ccc(Cl)s3)n2)cc1)N1CCC(N2CCCC2)CC1,binding,competition with immobilised ligand,1 µM,0.05%
CCc1ccccc1C(=O)Nc1n[nH]c2c(C)c(F)c(C3C(C#N)=C(C)N(C)C(C)=C3C#N)cc12,cell-free assay,competition with immobilised ligand,1 µM,79%
O=C(c1ccc(Nc2nccc(-c3cc4ccccc4s3)n2)cc1)N1CCC(N2CCCC2)CC1,binding,competition with immobilised ligand,1 µM,18%
CNC(=O)[C@@H]1CC[C@@H](n2c(-c3ccc4cnccc4c3)nc3ccc(C(=O)NCc4cccc(C(N)=O)c4)cc32)C1,binding,competition with immobilised ligand,1 µM,100%
Cc1cc(C)c(-n2ccn3nc(-c4cccnc4)cc23)cc1NC(=O)c1cc(C#N)cc(S(F)(F)(F)(F)F)c1,cell-free assay,competition with immobilised ligand,0.1 µM,64.3%
CN(C)c1ncc(F)c(-c2cnn3ncccc23)n1,binding,,1 µM,87%
FC(F)(F)Oc1cccc(-c2cnc3ccc(-c4ccncc4)nn23)c1,binding,competition with immobilised ligand,5 µM,40%
F[C@@H]1CCN(c2nccc(-c3cnn4ncccc34)n2)C1,binding,,1 µM,100%
O=C(c1ccc(Nc2ncc(Cl)c(-c3cc4ccccc4s3)n2)cc1)N1CCC(N2CCCC2)CC1,binding,competition with immobilised ligand,1 µM,5.6%
